In brackets after ≈: the same amount, converted by molar mass. Activity calls are given as the source filed them. No cut-off for these calls is given here.
How the values were obtained:
Nilaparvata lugens [1] = test: Insecticidal activity against Nilaparvata lugens (brown planthopper) assessed as mortality at 25 degC after 72 hr at 20 mg/L; format: functional
Summary of the method: (§1)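 Standard spray test with slight modification. Compounds dissolved in DMF, then serially diluted with water containing Triton X-80 (0.1 mg/L). Groups of 12 insects in glass Petri dishes sprayed with a Potter sprayer, air-dried, then held under normal rearing conditions (25±1 °C, […], 12 h light). Scored at 72 h on a 0–100 scale against a negative control, using kill count and size of live insects. Three replicates.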

Nilaparvata lugens [2] = test: Insecticidal activity against Nilaparvata lugens (brown planthopper) assessed as mortality at 25 degC after 72 hr at 100 mg/L; format: functional; summary of the method: as §1
Myzus persicae [3] = test: Insecticidal activity against Myzus persicae (green peach aphid) assessed as mortality at 25 degC after 72 hr at 20 mg/L; format: functional
Myzus persicae [4] = test: Insecticidal activity against Myzus persicae (green peach aphid) assessed as mortality at 25 degC after 72 hr at 4 mg/L; format: functional
Myzus persicae [5] = test: Insecticidal activity against Myzus persicae (green peach aphid) assessed as mortality at 25 degC after 72 hr at 100 mg/L; format: functional
Nilaparvata lugens [6] = test: Insecticidal activity against Nilaparvata lugens (brown planthopper) assessed as mortality at 25 degC after 72 hr at 4 mg/L; format: functional; summary of the method: as §1
Myzus persicae [7] = test: Insecticidal activity against Myzus persicae (green peach aphid) assessed as mortality at 25 degC after 72 hr; format: functional
Nilaparvata lugens [8] = test: Insecticidal activity against Nilaparvata lugens (brown planthopper) assessed as mortality at 25 degC after 72 hr; format: functional
[9] = Binding affinity to nicotinic acetylcholine receptor assessed as hydrogen bonding

Row | SMILES | mortality at 20 µg/mL (Nilaparvata lugens [1]) | mortality at 100 µg/mL (Nilaparvata lugens [2]) | mortality at 20 µg/mL (Myzus persicae [3]) | mortality at 4 µg/mL (Myzus persicae [4]) | mortality at 100 µg/mL (Myzus persicae [5]) | mortality at 4 µg/mL (Nilaparvata lugens [6]) | LC100 (Myzus persicae [7]) | LC50 (Nilaparvata lugens [8]) | Activity [9] | LC50 (Myzus persicae [7]; Myzus persicae, 72 h)
1 | CCN(Cc1ccc(Cl)nc1)C1=C([N+](=O)[O-])CN(CCCC(=O)OCCO)CN1C | 90% | 100% | 100% | 10% | 100% |  |  |  |  | 
2 | CCN(Cc1ccc(Cl)nc1)C1=C([N+](=O)[O-])CN(CCCC(=O)OCCCCCO)CN1C | 15% | 98% | 25% |  | 95% |  |  |  |  | 
3 | CCN(Cc1ccc(Cl)nc1)/C(=C/[N+](=O)[O-])NC [NITENPYRAM] | 100% | 100% | 100% | 100% | 100% | 100% | 0.129 mg/L |  |  | 
4 | CCN(Cc1ccc(Cl)nc1)C1=C([N+](=O)[O-])CN(CC(=O)OCCO)CN1C | 50% | 100% | 58% |  | 100% |  |  |  |  | 
5 | CCN(Cc1ccc(Cl)nc1)C1=C([N+](=O)[O-])CN(CCCC(=O)OCCCCO)CN1C | 78% | 100% | 70% |  | 95% |  |  |  |  | 
6 | CCN(Cc1ccc(Cl)nc1)C1=C([N+](=O)[O-])CN(CC(=O)OCCCCCCO)CN1C | 15% | 90% | 10% |  | 95% |  |  |  |  | 
7 | CCN(Cc1ccc(Cl)nc1)C1=C([N+](=O)[O-])CN(CC(=O)OCCCCO)CN1C | 30% | 95% | 33% |  | 100% |  |  |  |  | 
8 | CCN(Cc1ccc(Cl)nc1)C1=C([N+](=O)[O-])CN(C(CC(C)C)C(=O)OCCO)CN1C (stereo not drawn) | 100% | 100% | 100% | 100% | 100% | 95% |  | 0.17 µg/mL (≈ 0.362 µM) | Active | 0.17 µg/mL (≈ 0.362 µM)
9 | CCN(Cc1ccc(Cl)nc1)C1=C([N+](=O)[O-])CN(CCC(=O)OCCCCO)CN1C | 80% | 100% | 83% |  | 100% |  |  |  |  | 
10 | CCN(Cc1ccc(Cl)nc1)C1=C([N+](=O)[O-])CN(CCC(=O)OCCCO)CN1C | 98% | 100% | 100% | 55% | 100% | 70% |  |  |  | 
11 | CCN(Cc1ccc(Cl)nc1)C1=C([N+](=O)[O-])CN(C(C)C(=O)OCCO)CN1C (single isomer, unassigned; (+)) | 45% | 95% | 40% |  | 100% |  |  |  |  | 
12 | CCN(Cc1ccc(Cl)nc1)C1=C([N+](=O)[O-])CN(C(C(=O)OCCO)c2ccc(Cl)cc2)CN1C (stereo not drawn) | 25% | 95% | 25% |  | 95% |  |  |  |  | 
13 | CCN(Cc1ccc(Cl)nc1)C1=C([N+](=O)[O-])CN(C(C(=O)OCCO)C(C)C)CN1C (stereo not drawn) | 65% | 95% | 58% |  | 100% |  |  |  |  | 
